From PubChem
Only some compounds are listed: those with a hit (about 3.8% of all), similar ones and a draw of the others.
Kir21 inh = Kir2.1 (mouse) channel inhibition. P35561. HEK293-Kir2.1, FluxOR thallium flux fluorescence; active compounds read low. B-score at 10 µM. actives 0.85% (n = 310,000). AID 1672;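 active = fluorescence ratio B-score at or below minus 3 SD of library scores, with starting-brightness B-score within 2 SD, cut at about -4.2 in these data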;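 note: channel flux triggered by added potassium and thallium sulfate stimulus; B-score of peak minus minimum fluorescence over baseline after thallium stimulus; more negative B-score means stronger Kir2.1 block with less thallium influx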
Target sequence (P35561 whole entry, looked up): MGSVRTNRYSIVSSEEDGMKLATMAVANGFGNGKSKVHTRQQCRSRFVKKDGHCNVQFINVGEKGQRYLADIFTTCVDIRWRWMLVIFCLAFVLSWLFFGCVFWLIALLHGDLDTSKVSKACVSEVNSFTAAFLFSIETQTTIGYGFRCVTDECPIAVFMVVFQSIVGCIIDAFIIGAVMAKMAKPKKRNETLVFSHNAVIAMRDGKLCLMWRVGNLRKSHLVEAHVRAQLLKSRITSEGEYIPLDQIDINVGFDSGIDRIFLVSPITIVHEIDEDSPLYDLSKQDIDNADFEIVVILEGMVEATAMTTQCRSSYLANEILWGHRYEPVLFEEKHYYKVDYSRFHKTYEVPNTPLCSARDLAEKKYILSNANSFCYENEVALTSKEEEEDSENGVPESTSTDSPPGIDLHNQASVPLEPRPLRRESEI
KCNQ1 pot = potentiates or activates the human KCNQ1 potassium channel. P51787. CHO-K1 KCNQ1, thallium flux FluxOR fluorescence; active compounds read high. B-score at 10 µM. actives 0.35% (n = 310,000). AID 2648;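 active = fluorescence ratio B-score, a plate-corrected score, at least three library SD, with initial intensity B-score within 5 SD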
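Material: CHO-K1 cells stably expressing KCNQ1. Medium: assay buffer for compound exposure, DMSO matched across wells. Reagent: K+/Tl+ depolarizing stimulus. Compound dosing: single-concentration screen. Times: 37 °C overnight plating, 90-min dark dye load, 20-min compound pretreatment. Technique: FluxOR Tl+ flux fluorescence.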
hERG rescue = compounds protecting human hERG from proarrhythmic drug block; Q12809; CHO-hERG, FluxOR thallium flux, dofetilide IC70 present; activation (rescue from dofetilide block), less the hit threshold, % at 10 µM; actives 0.51% (n = 310,000);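 active = activation above the mean of controls blocked by dofetilide plus 5 SD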;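 note: thallium influx through hERG after potassium depolarization seen as dye fluorescence rise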
KCNQ1 block = inhibitors of human KCNQ1 potassium channel. P51787. CHO-K1 KCNQ1, FluxOR thallium flux fluorescence; active compounds read high. B-score at 10 µM. actives 1.3% (n = 310,000);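 active = compounds whose thallium flux B-score, printed positive for inhibition, exceeds three library SD while starting fluorescence stays within three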;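 note: channel opened by potassium depolarization with thallium stimulus after 20 min compound exposure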
KCNK9 block = human KCNK9 channel inhibition | HEK293 KCNK9, FluxOR thallium flux fluorescence; active compounds read low | B-score at 10 µM | actives 1.2% (n = 310,000);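 active = ratio B-score over 3 SD below the library mean, with starting fluorescence within 5 SD of its mean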;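 note: negative B-score means less thallium flux so channel inhibition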
KCNK3 block = human KCNK3 channel inhibition, primary screen. B-score at 10 µM. AID 602410. O14649. CHO-KCNK3 thallium flux, FluxOR fluorescence; active compounds read low. actives 0.84% (n = 340,000);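 active = B-score under library mean minus 4 SD, starting fluorescence ratio at most library mean plus 5 SD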;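 note: more negative B-score means stronger inhibition of thallium flux through KCNK3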
KCNK9 block conf = confirmation of human KCNK9 potassium channel inhibitors; shares compounds with KCNK9 block; HEK293 KCNK9 cells, FluxOR thallium flux fluorescence; inhibition, % at 10 µM; actives 43% (n = 4,900);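 active = thallium signal inhibited by more than 5 SD of the compound-free buffer control wells, on both duplicate plates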;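 note: 0% = assay buffer control wells without compound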
Kir2-1 spec = selectivity of KCNK9 modulators against mouse Kir2.1; shares compounds with KCNK9 block; Kir2.1 cells, FluxOR thallium flux fluorescence; inhibition, % at 10 µM; actives 4% (n = 4,900); AID 492993;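 active = thallium signal drop more than 5 SD beyond the mean of the no-compound control wells, seen in both duplicate plates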;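 note: signal is fluorescence rise after thallium addition divided by baseline fluorescence; plate controls were assay buffer only for no effect and full block by chlorpromazine control for full effect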
KCNK9 uninduced = second check of KCNK9 modulator effects in non-induced HEK293 cells; shares compounds with KCNK9 block; FluxOR thallium flux; inhibition, % at 10 µM; actives 40% (n = 4,900);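 active = thallium signal drop beyond 5 SD of the untreated control mean, on both duplicate plates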;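 note: plate controls were buffer only IC0 wells for no effect and SID17386958 at its maximal inhibitory level for full effect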
KCNK3 confirm = confirmation of human KCNK3 two-pore domain potassium channel inhibitors; shares compounds with KCNK3 block; CHO-KCNK3 thallium flux, FluxOR fluorescence; 0% buffer, 100% carvedilol maximal block; ratio percent of control, % at 10 µM; actives 99% (n = 2,400); AID 651638;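 active = ratio percent of control, averaged over triplicates, above buffer control mean plus 5 SD, cut at about 64% in these data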;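 note: ratio is the fluorescence rise from min to max over baseline after thallium stimulus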
KCNK3 noninduced = counter-screen for KCNK3 inhibitors: effect in non-induced cells. thallium flux ratio (lower = more inhibition) at 10 µM. non-induced KCNK3 parental cells, FluxOR thallium flux; active compounds read low. shares compounds with KCNK3 block. actives 40% (n = 2,400);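 active = thallium flux ratio, averaged over three wells, more than 5 SD below the buffer control mean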;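 note: host cells are CHO cells without KCNK3 induction; ratio is peak minus trough fluorescence over baseline then normalized to buffer controls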
An asterisk follows results filed as active; i = inactive; / = no result given.

SMILES	Kir21 inh	KCNQ1 pot	hERG rescue	KCNQ1 block	KCNK9 block	KCNK3 block	KCNK9 block conf	Kir2-1 spec	KCNK9 uninduced	KCNK3 confirm	KCNK3 noninduced
COc1ccccc1OCC(=O)Nc1ccc(Cl)cc1C(=O)c1ccccc1	-0.3	i	-3.9	i	i	i	/	/	/	/	/
Cc1ccc(O)c(C)c1	/	/	/	/	/	i	/	/	/	/	/
CC(N)C(=O)NC1C2C(=C(O)CC(O)C2O)C(=O)OC1(C)C(Cl)Cl (configuration not stated)	/	/	/	/	/	i	/	/	/	/	/
COC(=O)C1=C(c2ccc3ccccc3c2)C[C@@H]2CC[C@H]1N2C(=O)N1CCCCC1	/	/	/	/	/	i	/	/	/	/	/
COC(=O)C1=C(c2ccc(S(C)(=O)=O)cc2)C[C@@H]2CC[C@H]1N2C(=O)NCCS(C)=O (some centres not stated)	0.28	i	-3.2	i	i	i	/	/	/	/	/
NC(N)=N/N=C/c1ccc(N2CCOCC2)cc1	-0.94	i	-13.5	i	i	i	/	/	/	/	/
Cc1ccccc1CN1CCCN(Cc2ccc(Cl)cc2)S1(=O)=O	-0.16	i	-2.7	i	-20.9*	i	72.0%*	i	38.0%*	119.3*	i
CCC(C(=O)N1CCC2(CC1)OCCO2)c1ccccc1 (configuration not stated)	-0.49	i	-7.0	i	i	i	/	/	/	/	/
O=c1c2ccccc2nc(/C=C\c2ccccc2[N+](=O)[O-])n1-c1ccccc1O	0.64	i	-14.1	i	i	-10*	/	/	/	112.0*	0.142*
O=[N+]([O-])CCO	/	/	/	/	/	i	/	/	/	/	/
COC(=O)C1=C(c2cc3ccccc3s2)C[C@@H]2CC[C@H]1N2C(=O)NC1CCCCC1	-1.45	i	-10.7	i	i	i	/	/	/	/	/
Cc1ccccc1-n1c(C)cc(/C=C2/C(=O)NC(=O)N(Cc3ccco3)C2=O)c1C	-1.56	i	-17.1	i	-15*	i	34.5%*	i	32.0%*	137.7*	0.109*
CCOc1c(Cl)cc(CNC(C)C(O)c2ccccc2)cc1OC (configuration not stated)	0.05	i	-21.4	i	i	i	/	/	/	/	/
CN(C)S(=O)(=O)c1cc(NC(=O)C[N+]23CCN(CC2)CC3)ccc1Cl	2.44	i	-5.9	i	i	i	/	/	/	/	/
O=S1(=O)N(Cc2ccc(F)cc2)CCCN1Cc1ccccc1Cl	-0.17	i	-4.0	i	-8.34*	-11.9*	74.0%*	i	41.5%*	124.7*	0.137*
Cc1cccc(C2=NCC(=O)N(CC(=O)NCc3ccco3)c3sc4c(c32)CCCC4)c1	-1.98	i	-6.7	i	-11*	i	41.0%*	i	30.5%*	/	/
CC(C)(C)c1o[nH]c(=O)c1CC(N)C(=O)O (configuration not stated)	/	/	/	/	/	i	/	/	/	/	/
C#C[C@]1(O)CC[C@H]2[C@@H]3CCC4=Cc5nc6nc7ccccc7n6cc5C[C@]4(C)[C@H]3CC[C@@]21C	/	/	/	/	/	-15.7*	/	/	/	131.7*	0.119*
COc1cc(OC)c(OC)cc1CNC(C)C(O)c1ccccc1 (configuration not stated)	0.21	i	-9.9	i	i	i	/	/	/	/	/
O=C(c1ccc(Cl)cc1)C1CCCN(Cc2ccc3ncccc3c2)C1 (configuration not stated)	-0.38	i	-27.8	i	i	i	i	i	i	/	/
CC1CCC(C(C)C)C(OC(=O)Cn2c(COc3ccccc3)[n+](C)c3ccccc32)C1 (configuration not stated)	-16.6*	i	-40.8	10*	-12.5*	-8.93*	73.5%*	77.0%*	i	122.0*	i
COc1ccc(CN2CCCC(C(=O)c3ccc(Cl)cc3)C2)c(OC)c1 (configuration not stated)	-5.17*	i	-12.0	i	i	i	i	i	i	/	/
CCCCn1c(O)c(C(CC)=NCc2ccc3c(c2)OCO3)c(=O)[nH]c1=O	0.32	i	-8.6	i	-6.89*	-9.72*	/	/	/	117.3*	i
CCC(C(=O)N1CCC2(CC1)OCCO2)n1c2ccccc2c2nc(=O)cc(C)n21 (configuration not stated)	0.44	i	-6.7	i	i	-10.3*	/	/	/	89.7*	i
COc1ccc(O)c(CN2CCCC(C(=O)c3ccccc3SC)C2)c1 (configuration not stated)	0.11	i	-20.8	i	i	i	/	/	/	/	/
SMILES	Kir21 inh	KCNQ1 pot	hERG rescue	KCNQ1 block	KCNK9 block	KCNK3 block	KCNK9 block conf	Kir2-1 spec	KCNK9 uninduced	KCNK3 confirm	KCNK3 noninduced
COc1ccc(CCNC2CCCCCC2)cc1	-0.58	i	-9.2	i	i	i	/	/	/	/	/
COC(=O)c1ccc(COc2cc(C)cc3oc(=O)c4c(c23)CCCC4)o1	1.83	i	-4.4	i	-13*	-9.05*	26.5%*	i	i	100.3*	i
O=C(CSC1c2ccccc2-c2ccccc21)N/N=C/c1ccc(C(=O)O)cc1	-1.96	i	-5.5	i	i	i	/	/	/	/	/
CCOC(=O)C1(CCc2ccccc2)CCN(Cc2csc(C(C)=O)c2)CC1	-1.65	i	-12.6	i	i	i	i	i	i	/	/
CCc1cc(=O)oc2cc(OCC(=O)N3C[C@H]4C[C@@H](C3)c3cccc(=O)n3C4)c(Cl)cc12	0.74	i	-5.9	i	i	i	/	/	/	/	/
CCCCCCCCn1sccc1=O	/	/	/	/	/	i	/	/	/	/	/
